Vif imaging – HIV Vif inhibition. HEK293T cells, Vif self-association by quenched fluorescence, imaging, 24 h. inhibition, % at 7.49 µM. actives 0.35% (n = 340,000). AID 602346; in the data active = inhibition above about 50%, passing the limit was not always enough; inconclusive = no clear call, values can overlap the other calls; inactive = below about 31%
Casp6 inh – blocks human caspase-6 cleavage activity. AID 686996. purified caspase-6, Z-VEID-R110 cleavage fluorescence. inhibition, % at 12.5 µM. P55212. actives 0.53% (n = 350,000);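 active = mean inhibition across replicates at least about 35%, with every replicate also reaching that limit, limit read from the data; inconclusive = only one of the two criteria met; inactive = neither criterion met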;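 also: 0% = median of neutral control wells and 100% = no fluorescence left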
Target sequence (P55212 24-179 limits assumed): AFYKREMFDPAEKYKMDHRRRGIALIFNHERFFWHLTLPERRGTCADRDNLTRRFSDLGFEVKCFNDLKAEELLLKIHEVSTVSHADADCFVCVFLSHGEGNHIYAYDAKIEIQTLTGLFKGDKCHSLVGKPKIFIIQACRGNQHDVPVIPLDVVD
Target sequence (P55212 194-293 limits assumed): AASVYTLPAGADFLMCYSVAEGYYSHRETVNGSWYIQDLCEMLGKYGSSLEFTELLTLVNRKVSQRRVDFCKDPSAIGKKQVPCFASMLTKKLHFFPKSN
T cell modulator – T cell immune modulators affecting CD8 T cell-vesicle binding; AID 2052; 2C CD8+ T cell-vesicle binding, flow cytometry; hits give low values; actives 0.068% (n = 330,000); response (vesicle binding), % at 7 µM;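 active = response, share of CD8 T cells binding vesicles, and their 90th percentile fluorescence all below set limits, cut at about 80% in these data, passing the limit was not always enough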;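 also: values below 100% mean blocked vesicle binding to the CD8+ T cells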
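Test system: purified 2C TCR transgenic mouse naive CD8+ T cells. Probe or stimulus: QL9-peptide-loaded Drosophila micro-vesicles bearing Ld, ICAM-1 and B7-1. Incubation: binding step 1.5 h, 37 °C, antibody labelling 20 min, ice. Measured by: flow cytometry of vesicle-bound cells.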
Myeloid diff MLP – myeloid differentiation induction; actives 1% (n = 360,000); ER-HoxA9 myeloid progenitors, lysozyme-GFP differentiation, flow cytometry; calls only at 10 µM;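 active = normalized GFP-positive differentiation at or above the plate's own cutoff, the solvent-only control mean plus 3 SD; inconclusive = no clear call, values can overlap the other calls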;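 also: cells exposed to compound for four days before flow analysis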
* marks the source's active call; other numbers are inactive results; i = inactive; ? = inconclusive; / = no result given; + = active, no number. Sampled rows, rich in hits. Any-hit rate of the full collection: about 1.4%.

SMILES	Vif imaging	Casp6 inh	T cell modulator	Myeloid diff MLP
CC(=O)N[C@H]1C[C@@H]2O[C@@H](CO)CC[C@@H]2O[C@@H]1CCc1ccc(C#CC2(O)CCCC2)cc1	/	0	/	/
CC(C)=CCN1CCN(Cc2cc(C(C)C)n[nH]2)CC1CCO (configuration not stated)	-3	-3	460	+
COc1ccc(-n2ncc3c2CC(C)(C)CC3NC(=O)CCN2CCCCC2=O)cc1 (configuration not stated)	4	-3	430	+
O=C1c2ccccc2C(=O)C1(O)O	/	/	i	/
CC1CCN(CCNC(=O)c2ccc3c(=O)n(CCc4ccccc4)c(=O)[nH]c3c2)CC1	/	-4	/	/
C[C@H]1CN([C@@H](C)CO)C(=O)c2cc(-c3ccc(C#N)cc3)cnc2O[C@H]1CN(C)C(=O)c1ccccc1	/	2	/	/
Cc1ccc([C@@H]2CC=C(C(=O)O)[C@H](c3ccc(C(C)(C)C)cc3)N2S(=O)(=O)c2ccc(C)cc2)cc1	5	46*	351	i
Cc1ccc(C)c2[nH]c(=O)c(CN(Cc3ccco3)S(=O)(=O)c3ccc4c(c3)OCCO4)cc12	-10	/	255	+
Cc1c(NC(=O)C(C)OC(=O)c2sc3ccccc3c2Cl)c(=O)n(-c2ccccc2)n1C (configuration not stated)	108*	1	186	i
Cc1ccccc1NC(=O)C1CCCN(S(=O)(=O)c2cnc[nH]2)C1 (configuration not stated)	19	91*	426	i
Cc1ccc(-c2ccc3c(c2)O[C@H](CN(C)CC2CC2)[C@H](C)CN([C@H](C)CO)S3(=O)=O)cc1	/	-1	/	/
COc1ccc(C(=O)Nc2sc3c(c2C#N)CCN(C(C)=O)C3)cc1	-11	-4	445	i
COc1ccc(NC(=O)c2cccnc2)cc1	3	-1	210	i
CC(C)=CCC/C(C)=C/CNC(=O)C[C@H]1C[C@H](C(=O)N2CCCCC2)[C@@]2(CCc3ccccc3)c3[nH]c4cc(CCC(=O)N(C)C)ccc4c3CCN2C1=O	-5	1	/	+
COc1ccc(NC(=O)NN2CCN(C)CC2)cc1	7	-2	362	i
C=C(C)CSc1nc(N)c2c(C)c(C)sc2n1	-2	/	336	i
COc1ccccc1CNS(=O)(=O)c1cc(CN2C(=O)c3cccnc3C2=O)ccc1OC	-5	0	382	i
COc1ccc(/C=N/NC(=O)c2cc(O)c(O)c(O)c2)cc1Cn1cc([N+](=O)[O-])cn1	0	62*	/	i
Cc1ccc2c(c1)C(=O)N1[C@H]3c4cc(C)ccc4OC[C@@H]3[C@H](c3ccccc3)[C@]1(C)C(=O)N2	-4	-2	227	+
Cc1cc(-c2nnc(SCC(=O)Nc3ccc(Cl)cn3)n2N)n[nH]1	55*	-1	211	i
OCCCCNCc1cc(Br)ccc1OCc1ccccc1F	-13	-2	27*	i

Screening results from PubChem BioAssay.
